Reference: ChEMBL document CHEMBL4699571, “Synthesis of Natural and Unnatural Quinolones Inhibiting the Growth and Motility of Bacteria” (2020)
Active and inactive are the calls of the source. The calls are words filed in the database; no cut-off is given here.

Tests used:
Staphylococcus aureus = assay: Antimicrobial activity against Staphylococcus aureus ATCC 12600 assessed as zone of inhibition at 2 mg/ml after 24 hrs by agar well diffusion method; assay type: functional; settings: for zone of inhibition at 2000 µg/mL: read-out: DIZ
Method in brief: (§1)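 Preliminary agar well-diffusion screen run against a panel of eight Gram-positive and Gram-negative test microbes.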

Pseudomonas aeruginosa [1] = assay: Antimicrobial activity against Pseudomonas aeruginosa ATCC 15692 assessed as zone of inhibition at 2 mg/ml after 24 hrs by agar well diffusion method; assay type: functional; settings: for zone of inhibition at 2000 µg/mL: read-out: DIZ; method in brief: as §1
Pseudomonas aeruginosa [2] = assay: Antimicrobial activity against Pseudomonas aeruginosa ATCC 15692 assessed as reduction in microbial growth at 1.1 to 33.4 ug/ml after 24 hrs by broth microdilution method; assay type: functional, organism-based; settings: dose microg/ml 1.1-33.4, time 24.0 hrs
Method in brief: (§2)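 P. aeruginosa growth-inhibition assay in broth. Each compound was tested at final concentrations of 1.1, 2.1, 4.2, 8.4, 16.7 and 33.4 μg/mL. The read-out is the extent of growth inhibition at each concentration.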

[3] = system: Staphylococcus epidermidis; assay: Antimicrobial activity against Staphylococcus epidermidis ATCC 14990 assessed as zone of inhibition at 2 mg/ml after 24 hrs by agar well diffusion method; assay type: functional; settings: for zone of inhibition at 2000 µg/mL: read-out: DIZ; method in brief: as §1
Bacillus spizizenii [4] = assay: Antimicrobial activity against Bacillus subtilis subsp. spizizenii ATCC 6633 assessed as zone of inhibition at 2 mg/ml after 24 hrs by agar well diffusion method; assay type: functional; settings: for zone of inhibition at 2000 µg/mL: read-out: DIZ; method in brief: as §1
Bacillus spizizenii [5] = assay: Inhibition of swarming motility of Bacillus subtilis subsp. spizizenii ATCC 6633 at 10 uM after 24 hrs; assay type: functional, organism-based
Pseudomonas aeruginosa [6] = assay: Antimicrobial activity against Pseudomonas aeruginosa ATCC 15692 assessed as reduction in microbial growth at MIC concentration after 10 hrs by time kill assay; assay type: functional, organism-based
Method in brief: (§3)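 Time-kill study against P. aeruginosa with compound at 1/4 MIC, MIC and 4 × MIC. Viable counts were followed as log CFU over a 24 h period, with sampling from 2 h onward. Ciprofloxacin served as the positive control.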

Pseudomonas aeruginosa [7] = assay: Antimicrobial activity against Pseudomonas aeruginosa ATCC 15692 assessed as reduction in microbial growth after 24 hrs by broth microdilution method; assay type: functional; method in brief: as §2
Pseudomonas aeruginosa [8] = assay: Antimicrobial activity against Pseudomonas aeruginosa ATCC 15692 assessed as reduction in microbial growth at 4 times of MIC concentration after 24 hrs by time kill assay; assay type: functional, organism-based; method in brief: as §3
Pseudomonas aeruginosa [9] = assay: Antimicrobial activity against Pseudomonas aeruginosa ATCC 15692 assessed as reduction in microbial growth at 2.1 to 33.4 ug/ml after 24 hrs by broth microdilution method relative to control; assay type: functional; settings: dose microg/ml 2.1-33.4; method in brief: as §2
Pseudomonas aeruginosa [10] = assay: Antimicrobial activity against Pseudomonas aeruginosa ATCC 15692 assessed as reduction in microbial growth at 0.25 times of MIC concentration after 2 to 24 hrs by time kill assay; assay type: functional, organism-based; settings: time 2.0 hrs; method in brief: as §3

CSc1ccc(Cc2cc(=O)c3ccccc3n2C)cc1
diameter of the inhibition zone (DIZ) (Staphylococcus aureus): inactive | zone of inhibition at 2000 µg/mL (Pseudomonas aeruginosa [1]): 36 mm | Activity (Pseudomonas aeruginosa [2]): inactive | diameter of the inhibition zone (DIZ) [3]: inactive | diameter of the inhibition zone (DIZ) (Bacillus spizizenii [4]): inactive | swarming motility inhibition (active/not active) (Bacillus spizizenii [5]): Active

CCCC/C=C/Cc1cc(=O)c2ccccc2n1C
swarming motility inhibition (active/not active) (Bacillus spizizenii [5]): Active

CSc1ccc(Cc2cc(=O)c3ccccc3[nH]2)cc1
diameter of the inhibition zone (DIZ) (Staphylococcus aureus): inactive | zone of inhibition at 2000 µg/mL (Pseudomonas aeruginosa [1]): 29 mm | Activity (Pseudomonas aeruginosa [2]): inactive | diameter of the inhibition zone (DIZ) [3]: inactive | diameter of the inhibition zone (DIZ) (Bacillus spizizenii [4]): inactive | swarming motility inhibition (active/not active) (Bacillus spizizenii [5]): Active

CSC(SC)c1c(C)c2ccccc2[nH]c1=O
Activity (Pseudomonas aeruginosa [2]): inactive | swarming motility inhibition (active/not active) (Bacillus spizizenii [5]): inactive

CCOC(OCC)c1c(C)c2ccccc2[nH]c1=O
swarming motility inhibition (active/not active) (Bacillus spizizenii [5]): inactive

CS/C=C\c1cc(=O)c2ccccc2[nH]1
swarming motility inhibition (active/not active) (Bacillus spizizenii [5]): inactive

O=C(O)c1cn(C2CC2)c2cc(N3CCNCC3)c(F)cc2c1=O [CIPROFLOXACIN]
zone of inhibition at 2000 µg/mL (Pseudomonas aeruginosa [1]): 35 mm

CCCC/C=C/Cc1cc(=O)c2ccccc2[nH]1
zone of inhibition at 2000 µg/mL (Staphylococcus aureus): 9 mm | Activity (Pseudomonas aeruginosa [6]): Active | zone of inhibition at 2000 µg/mL (Pseudomonas aeruginosa [1]): 35 mm | MIC (Pseudomonas aeruginosa [7]): 33 µg/mL | Activity (Pseudomonas aeruginosa [2]): Active | Activity (Pseudomonas aeruginosa [8]): Active | inhibition (INH) (Pseudomonas aeruginosa [9]): 37% | Activity (Pseudomonas aeruginosa [10]): Active | zone of inhibition at 2000 µg/mL [3]: 24 mm | zone of inhibition at 2000 µg/mL (Bacillus spizizenii [4]): 9 mm | swarming motility inhibition (active/not active) (Bacillus spizizenii [5]): Active

CO/C=C/c1cc(=O)c2ccccc2[nH]1
swarming motility inhibition (active/not active) (Bacillus spizizenii [5]): inactive

COC(OC)c1c(C)c2ccccc2[nH]c1=O
swarming motility inhibition (active/not active) (Bacillus spizizenii [5]): inactive

O=c1cc(Cc2ccccc2)[nH]c2ccccc12
Activity (Pseudomonas aeruginosa [2]): inactive | swarming motility inhibition (active/not active) (Bacillus spizizenii [5]): Active

Cc1c(CN(C)C)c(=O)[nH]c2ccccc12
swarming motility inhibition (active/not active) (Bacillus spizizenii [5]): Active

COCc1c(C)c2ccccc2[nH]c1=O
swarming motility inhibition (active/not active) (Bacillus spizizenii [5]): Active

CCSCc1c(C)c2ccccc2[nH]c1=O
swarming motility inhibition (active/not active) (Bacillus spizizenii [5]): Active

CSCc1c(C)c2ccccc2[nH]c1=O
swarming motility inhibition (active/not active) (Bacillus spizizenii [5]): Active

CS/C=C/c1cc(=O)c2ccccc2[nH]1
diameter of the inhibition zone (DIZ) (Staphylococcus aureus): inactive | diameter of the inhibition zone (DIZ) (Pseudomonas aeruginosa [1]): inactive | Activity (Pseudomonas aeruginosa [2]): inactive | diameter of the inhibition zone (DIZ) [3]: inactive | zone of inhibition at 2000 µg/mL (Bacillus spizizenii [4]): 23 mm | swarming motility inhibition (active/not active) (Bacillus spizizenii [5]): inactive

CCS/C=C/c1cc(=O)c2ccccc2[nH]1
zone of inhibition at 2000 µg/mL (Staphylococcus aureus): 13 mm | diameter of the inhibition zone (DIZ) (Pseudomonas aeruginosa [1]): inactive | Activity (Pseudomonas aeruginosa [2]): inactive | diameter of the inhibition zone (DIZ) [3]: inactive | diameter of the inhibition zone (DIZ) (Bacillus spizizenii [4]): inactive | swarming motility inhibition (active/not active) (Bacillus spizizenii [5]): inactive

CCO/C=C/c1cc(=O)c2ccccc2[nH]1
swarming motility inhibition (active/not active) (Bacillus spizizenii [5]): inactive

CC1(C)S[C@@H]2[C@H](NC(=O)[C@H](N)c3ccccc3)C(=O)N2[C@H]1C(=O)O [AMPICILLIN]
zone of inhibition at 2000 µg/mL (Staphylococcus aureus): 39 mm | zone of inhibition at 2000 µg/mL [3]: 29 mm

Cn1c(Cc2ccccc2)cc(=O)c2ccccc21
Activity (Pseudomonas aeruginosa [2]): inactive | swarming motility inhibition (active/not active) (Bacillus spizizenii [5]): inactive

CN[C@H](CC(C)C)C(=O)N[C@H]1C(=O)N[C@@H](CC(N)=O)C(=O)N[C@H]2C(=O)N[C@H]3C(=O)N[C@H](C(=O)N[C@H](C(=O)O)c4cc(O)cc(O)c4-c4cc3ccc4O)[C@H](O)c3ccc(c(Cl)c3)Oc3cc2cc(c3O[C@@H]2O[C@H](CO)[C@@H](O)[C@H](O)[C@H]2O[C@H]2C[C@](C)(N)[C@H](O)[C@H](C)O2)Oc2ccc(cc2Cl)[C@H]1O [VANCOMYCIN]
zone of inhibition at 2000 µg/mL (Bacillus spizizenii [4]): 19 mm

CCSC(SCC)c1c(C)c2ccccc2[nH]c1=O
Activity (Pseudomonas aeruginosa [2]): inactive | swarming motility inhibition (active/not active) (Bacillus spizizenii [5]): inactive
